inhibition, Ratio and K app data for eight compounds are collected here from ChEMBL document CHEMBL1124046, “2-Methyl-1,3-dioxaazaspiro[4.5]decanes as novel muscarinic cholinergic agonists” (J Med Chem, 1988).

Experiment [1] has as its target T1, Muscarinic acetylcholine receptor (Rattus norvegicus) (UniProt P08482+P08483+P08485+P08911+P10980). The experiment can be described thus: Percent inhibition of [3H]N-methylscopolamine (NMS) binding to Muscarinic acetylcholine receptor in rat cortex at a concentration of >100 uM. A digest of the protocol: (§1)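 Rat cortical membranes (male Sprague-Dawley, 250-300 g). Test compound at a single stated concentration; percent inhibition of specific binding is reported. [3H]-N-methylscopolamine (0.1 nM) in 20 mM HEPES Krebs' buffer pH 7.4, 60 min at 30 °C; [3H]oxotremorine-M (3.0 nM) in 20 mM HEPES buffer pH 7.4, 40 min at 30 °C. Ended by filtration.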

Experiment [2] deals with T1, Muscarinic acetylcholine receptor (Rattus norvegicus). The experiment in a line: Percent inhibition of [3H]oxotremorine-M binding to Muscarinic acetylcholine receptor in rat cortex at a concentration of >10 uM. A digest of the protocol: as §1
A short description of experiment [3]: Ratio of NMS/oxo-M apparent binding affinities (Kapp). In short, it runs like this: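 Two rat cortical membrane binding assays, each in triplicate with at least four concentrations, Kapp corrected for radioligand occupancy. [3H]N-methylscopolamine (0.1 nM) run in 20 mM HEPES Krebs' buffer pH 7.4, 60 min at 30 °C. [3H]oxotremorine-M (3.0 nM) run in 20 mM HEPES pH 7.4, 40 min at 30 °C. Ratio taken as NMS Kapp over oxo-M Kapp.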

Experiment [4] addresses T1, Muscarinic acetylcholine receptor (Rattus norvegicus). To be noted: Cortex.
Experiment [5] has the same target. Particulars: Cortex. This is another data set of the same source.
For experiment [6] the target is unchanged. The experiment can be described thus: Apparent binding affinity at Muscarinic acetylcholine receptor by displacing [3H]oxotremorine-M in rat cortex. In kind it is tissue-based. A digest of the protocol:
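Membranes from male Sprague-Dawley rat (250-300 g) cortex in 20 mM HEPES buffer pH 7.4; displacement of 3.0 nM [3H]oxotremorine-M, 40 min at 30 °C, ended by filtration onto polyethylenimine-presoaked GF/C filters. Triplicates, at least four concentrations per curve; apparent affinity constant corrected for radioligand occupancy, in µM, geometric mean of n experiments.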

Experiment [7] has the same target. Particulars: Cortex. This is another data set of the same source.
For experiment [8] the target is unchanged. Particulars: Cortex. This is another data set of the same source.
Experiment [9] has the same target. Particulars: Cortex. The source holds these as a separate data set.
For experiment [10] the target is unchanged. The experiment in a line: Apparent binding affinity at Muscarinic acetylcholine receptor by displacing [3H]oxotremorine-M in rat cortex at a concentration of >10 uM. The experiment is classed as tissue-based. In short, it runs like this:
(§2)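 Membranes from cortex of male Sprague-Dawley rats (250-300 g). Displacement curves with 0.1 nM [3H]-N-methylscopolamine in 20 mM HEPES Krebs' buffer pH 7.4, 60 min at 30 °C; or with 3.0 nM [3H]oxotremorine-M in 20 mM HEPES buffer pH 7.4, 40 min at 30 °C. Filtration read-out. Triplicates, at least four concentrations. Kapp corrected for radioligand occupancy; geometric mean of n experiments.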

Experiment [11] has the same target. The experiment in a line: Apparent binding affinity at Muscarinic acetylcholine receptor, by displacing [3H]N-methylscopolamine (NMS) in rat cortex at a concentration of >100 uM. The experiment is classed as tissue-based. A digest of the protocol:
as §2

As to `CC1OCC2(CCCN(C)C2)O1` (stereo in doubt; 4a), the results for the inhibition in [1] and in experiment [2] were 24% and 4%, respectively.

In the case of `CC1OCC2(CCNCC2)O1` (stereo not drawn), the Ratio in [3] was found to be 470. The K app in [4] came out at 0.092 µM; in experiment [5], 43 µM.

In the case of `CCN1C(=O)CC2(CCN(C)CC2)C1=O`, the Ratio in experiment [3] came to 130. Moreover, the K app in [6] was 0.04 µM; in [7], 5 µM.

Turning to `CC1OCC2(CCCN(C)C2)O1` (stereo in doubt; 4b), the values for the inhibition in experiment [1] and in experiment [2] were 19% and 10%, respectively.

With `C[N+](C)(C)CCOC(N)=O`, the Ratio in [3] worked out at 4100. Further, the K app in experiment [8] is 24 µM; in experiment [9], 0.0058 µM.

Consider `CCC1OCC2(CCN(C)CC2)O1` (stereo not drawn), for which the Ratio in experiment [3] is 24. Moreover, the K app in experiment [6] worked out at 0.22 µM; in [8], 5.3 µM.

With `CC1OCC2(CCCNC2)O1` (stereo not drawn), the inhibition in [10] came to 13%; in experiment [11], 20%; in [1] it was 29%; in experiment [2], 25%.

On to `C[C@H]1OCC2(CN3CCC2CC3)O1` (stereo partly drawn), for which the Ratio in experiment [3] was 140. For the same compound, the K app in experiment [6] was 0.035 µM; in experiment [8], 4.9 µM.
